Sampled rows, rich in hits. Any-hit rate of the full collection: about 3.8%.
KCNQ1 inh = inhibitors of human KCNQ1 potassium channel. CHO-K1 KCNQ1, FluxOR thallium flux fluorescence; stronger effect = higher value. B-score at 10 µM. actives 1.3% (n = 310,000);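 active = compounds whose thallium flux B-score, printed positive for inhibition, exceeds three library SD while starting fluorescence stays within three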;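 note: channel opened by potassium depolarization with thallium stimulus after 20 min compound exposure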
Target sequence (P51787 whole entry, looked up): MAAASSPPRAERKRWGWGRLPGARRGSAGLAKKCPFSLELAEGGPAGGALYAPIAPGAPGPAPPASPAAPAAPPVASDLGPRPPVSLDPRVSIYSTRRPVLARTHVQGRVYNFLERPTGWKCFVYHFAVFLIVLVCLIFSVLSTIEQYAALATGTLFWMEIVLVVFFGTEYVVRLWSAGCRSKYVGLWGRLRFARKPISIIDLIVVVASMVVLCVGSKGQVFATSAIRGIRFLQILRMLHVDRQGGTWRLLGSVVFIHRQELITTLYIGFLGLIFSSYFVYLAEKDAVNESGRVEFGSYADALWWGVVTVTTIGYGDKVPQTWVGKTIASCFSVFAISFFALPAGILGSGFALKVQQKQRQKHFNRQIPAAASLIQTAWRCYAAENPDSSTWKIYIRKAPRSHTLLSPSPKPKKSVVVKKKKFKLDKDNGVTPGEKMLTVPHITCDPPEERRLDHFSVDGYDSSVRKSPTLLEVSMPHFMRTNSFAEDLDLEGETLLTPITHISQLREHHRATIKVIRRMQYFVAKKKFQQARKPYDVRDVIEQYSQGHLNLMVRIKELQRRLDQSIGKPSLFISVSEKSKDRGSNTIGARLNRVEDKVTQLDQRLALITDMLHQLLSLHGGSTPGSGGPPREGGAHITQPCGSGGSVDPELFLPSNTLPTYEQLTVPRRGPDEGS
hERG protect = hERG (human) protection from proarrhythmic block | Q12809 | CHO-hERG, FluxOR thallium flux, dofetilide IC70 present | activation (rescue from dofetilide block), less the hit threshold, % at 10 µM | actives 0.51% (n = 310,000) | AID 1511;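 active = activation above the mean of controls blocked by dofetilide plus 5 SD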;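 note: thallium influx through hERG after potassium depolarization seen as dye fluorescence rise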
Kir21 block = inhibitors of mouse Kir2.1 inward-rectifier potassium channel; actives 0.85% (n = 310,000); B-score at 10 µM; HEK293-Kir2.1, FluxOR thallium flux fluorescence; stronger effect = lower value; P35561;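 active = fluorescence ratio B-score at or below minus 3 SD of library scores, with starting-brightness B-score within 2 SD, cut at about -4.2 in these data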;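 note: channel flux triggered by added potassium and thallium sulfate stimulus; B-score of peak minus minimum fluorescence over baseline after thallium stimulus; more negative B-score means stronger Kir2.1 block with less thallium influx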
KCNK9 inh = human KCNK9 channel inhibition | Q9NPC2 | HEK293 KCNK9, FluxOR thallium flux fluorescence; stronger effect = lower value | B-score at 10 µM | actives 1.2% (n = 310,000) | AID 488922;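 active = ratio B-score over 3 SD below the library mean, with starting fluorescence within 5 SD of its mean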;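 note: negative B-score means less thallium flux so channel inhibition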
KCNQ1 act = human KCNQ1 channel potentiation or activation | B-score at 10 µM | actives 0.35% (n = 310,000) | CHO-K1 KCNQ1, thallium flux FluxOR fluorescence; stronger effect = higher value | P51787;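 active = fluorescence ratio B-score, a plate-corrected score, at least three library SD, with initial intensity B-score within 5 SD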
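Assay system: stable KCNQ1 CHO-K1 line; medium: assay buffer, equal DMSO in all wells; timing: 90 min dye loading and 20 min compound exposure, both at room temperature; technique: kinetic FluxOR thallium fluorescence, 10-s 1-Hz baseline, 110-s post-stimulus read; read-out basis: B score of baseline-normalized fluorescence ratio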
KCNK3 block = human KCNK3 channel inhibition, primary screen | CHO-KCNK3 thallium flux, FluxOR fluorescence; stronger effect = lower value | AID 602410 | actives 0.84% (n = 340,000) | B-score at 10 µM | O14649;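 active = B-score under library mean minus 4 SD, starting fluorescence ratio at most library mean plus 5 SD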;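 note: more negative B-score means stronger inhibition of thallium flux through KCNK3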
* = called active by the depositor; i = inactive; nt = no result shown.

SMILES	KCNQ1 inh	hERG protect	Kir21 block	KCNK9 inh	KCNQ1 act	KCNK3 block
O=C(NC(=S)Nc1ccc(N2CCOCC2)cc1)c1cccs1	i	0	-0.53	i	i	i
COc1ccc(C(c2nnnn2C(C)(C)C)N2CCN(c3nc4ccccc4s3)CC2)cc1 (centres undefined)	i	-10	0.13	-7.1*	i	i
CCOC(=O)c1ccccc1NC(=O)CSc1nc2ccccc2c(=O)n1CCCN1CCOCC1	nt	nt	nt	nt	nt	-11*
COc1ccccc1NC(=O)CS(=O)(=O)c1cn(CC(=O)N2CCOCC2)c2ccccc12	i	-14	0.36	i	i	i
Cc1cc(NC(=O)COC(=O)Cn2c(C)csc2=O)ccc1Br	6*	-9	1.7	i	i	i
CN(C(=O)Cc1c(C(=O)O)n(C)c2ccccc12)c1ccc(F)cc1	i	-2	0.02	i	i	i
CCN(C(=O)c1ccc(Cl)cc1[N+](=O)[O-])c1ccccc1C	i	-10	-5*	i	i	i
COC(=O)N/N=C(\C)c1ccc(-n2ccnc2)cc1	i	-3	-0.92	i	i	i
O=C(COc1ccccc1)Nc1nnc(COc2ccccc2)s1	i	-1	0.12	i	i	i
Cc1nc(-c2cccc(NC(=O)C(C)Oc3ccccc3)c2)cs1 (centres undefined)	i	-8	-0.28	i	i	i
COc1ccc2[nH]c3c(N4CCN(Cc5ccc6c(c5)OCO6)CC4)ncnc3c2c1	i	-24	-1.1	i	i	i
CC(C)CCNC(=S)Nc1ccc([N+](=O)[O-])cc1	i	-39	-11*	i	i	i
Cc1n[nH]c(=O)c2c(NC(=O)CSc3nn(-c4ccc(F)cc4)c(=S)s3)oc(C)c12	6*	-16	0.41	i	i	i
O=C(c1ccc(Cl)cc1[N+](=O)[O-])N(Cc1ccccc1)Cc1ccccc1	i	-14	-0.58	i	i	nt
O=C(COC(=O)[C@H](Cc1ccccc1)NC(=O)c1cccs1)Nc1c(Cl)cccc1Cl	i	-9	0.4	i	i	i
OC1CCN(Cc2cccc3ccccc23)CC1	i	-9	-2.7	i	i	i
CCn1c(SCC(=O)N2CCN(c3ccccc3)CC2)nc2c(c1=O)SC(C)C2 (centres undefined)	i	-16	-1.4	i	i	i
CC1COc2ccccc2N1S(=O)(=O)c1ccc(Cl)cc1 (centres undefined)	i	-17	-4.4*	i	i	i
Cc1ccc(Nc2nc(-c3cccs3)cs2)nc1	i	6.1*	0.51	i	i	i
CNc1nc(C)cc(C)c1S(=O)(=O)c1ccc(C)cc1	i	-11	-5.8*	i	i	i
COc1ccc(CN(C)C(=O)COC(=O)c2ccc(-c3ccccc3)cc2)c(OC)c1OC	nt	nt	nt	nt	nt	-9.3*
O=C(NC(=S)N(Cc1ccccc1)Cc1ccccc1)c1ccccc1F	i	16*	-0.3	i	13*	i
Cc1cccc(N2CCN(C(=O)c3ccncc3)CC2C)c1 (centres undefined)	i	6.1*	-0.16	i	i	i
Cc1cc([N+](=O)[O-])ccc1NC(=O)CSc1nnc(C)n1C	i	0	2.2	i	i	i
COc1ccc(S(=O)(=O)NNC(=O)C2CC(c3cccnc3)=NO2)cc1 (centres undefined)	i	-8	1.3	i	i	i
CC1CCC(n2c(=S)[nH]c3ccccc3c2=O)CC1 (centres undefined)	i	18*	-2.2	i	56*	i
Cc1ccc(C)c(N2CCN(C(=O)CCc3nc(-c4ccccc4C)no3)CC2)c1	nt	nt	nt	nt	nt	-9.2*
CC(=O)c1ccccc1OC(=O)c1ccc(-c2ccccc2)cc1	i	-3	-2.6	-6.7*	i	i
COCCCNCCOc1ccc(C(C)(C)c2ccccc2)cc1	i	-10	-13*	i	i	i
CCOC(=O)c1c(CSc2ccccc2)n(C)c2cc(Br)c(OC)c(O)c12	6*	0	-0.64	i	i	i

Source: PubChem (Johns Hopkins Ion Channel Center)
